Values after ≈ are worked out from the molar mass of the structure shown.
Legend:
CHO [1] = test: Inhibition of SFLLR-NH2-induced calcium release in CHO cells at 10 uM treated prior to SFLLR-NH2 challenge […] by FLIPR assay; type: functional; conditions: Cricetulus griseus
How it was run: (§1)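 FLIPR fluorescence assay in CHO cells. Calcium release is evoked by 1 μM SFLLR-NH₂, the PAR1-selective agonist peptide. Compound effect is given as % inhibition at 10 μM or, for competitive antagonists, as a calculated pA₂.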

CHO [2] = test: Inhibition of SFLLR-NH2-induced calcium release in CHO cells treated prior to SFLLR-NH2 challenge […] by FLIPR assay; type: functional, cell-based; conditions: Cricetulus griseus, read-out: pA2 (converted); how it was run: as §1
Rattus norvegicus [3] = test: Increase in occlusion time of arteriovenous shunt in Crl: OFA Sprague-Dawley rat at 1.25 mg/kg, iv; type: functional
How it was run: (§2)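 Anesthetized rats; extracorporeal shunt from left carotid artery to right jugular vein, silk thread in the central portion as thrombogenic substrate. A thermal microprobe on the central shunt section gives time to occlusion, seen as a sharp temperature drop. Compound given iv at 1.25 mg/kg or orally at 40 mg/kg. Result expressed as % increase in occlusion time.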

Rattus norvegicus [4] = test: Increase in occlusion time of arteriovenous shunt in Crl; OFA Sprague-Dawley rat at 40 mg/kg, po; type: functional; how it was run: as §2
Platelet = test: Inhibition of SFLLR-induced human platelet aggregation; type: functional
[5] = Solubility in water; type: physicochemical
How it was run: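 Aqueous solubility was determined on the hydrochloride salt and expressed in mg/mL.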

[6] = Half life in rat plasma at 1 mg/kg, iv and 5 mg/kg, po; type: ADME, organism-based
How it was run: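 Plasma half-life was measured in male rats dosed iv at 1 mg/kg and po at 5 mg/kg. The value is the mean over three rats.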

[7] = Oral bioavailability in rat; type: ADME, organism-based; conditions: in vivo
How it was run: (§3)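 Rat pharmacokinetic parameters were determined on the hydrochloride salt of each compound.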

[8] = Clearance in rat; type: ADME, organism-based; conditions: in vivo; how it was run: as §3
[9] = target: Proteinase-activated receptor 2 (Homo sapiens) (UniProt P55085); test: Antagonist activity at PAR2 expressed in Cos7 cells assessed as SLIGRl-mediated SRE-luciferase activity; type: functional, cell-based; conditions: COS-7
[10] = target: T1, Proteinase-activated receptor 4 (Homo sapiens) (UniProt Q96RI0); test: Antagonist activity at PAR4 expressed in Cos7 cells assessed as AYPGKF-mediated SRE-luciferase activity; type: functional, cell-based; conditions: COS-7
T1 sequence (whole entry): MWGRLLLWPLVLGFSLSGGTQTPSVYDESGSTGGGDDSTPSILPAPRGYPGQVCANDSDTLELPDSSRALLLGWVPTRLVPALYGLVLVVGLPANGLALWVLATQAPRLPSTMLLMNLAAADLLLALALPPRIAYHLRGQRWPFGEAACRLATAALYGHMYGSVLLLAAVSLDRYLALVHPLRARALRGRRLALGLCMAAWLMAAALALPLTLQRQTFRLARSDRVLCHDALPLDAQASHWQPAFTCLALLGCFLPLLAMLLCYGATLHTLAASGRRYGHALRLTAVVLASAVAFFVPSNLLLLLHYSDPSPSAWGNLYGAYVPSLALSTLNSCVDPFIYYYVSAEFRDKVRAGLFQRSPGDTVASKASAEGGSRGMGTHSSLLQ

[11] = target: T2, Proteinase-activated receptor 1 (Homo sapiens) (UniProt P25116); test: Antagonist activity at PAR1 expressed in Cos7 cells assessed as SFLLR-mediated SRE-luciferase activity; type: functional, cell-based; conditions: COS-7
T2 sequence (whole entry): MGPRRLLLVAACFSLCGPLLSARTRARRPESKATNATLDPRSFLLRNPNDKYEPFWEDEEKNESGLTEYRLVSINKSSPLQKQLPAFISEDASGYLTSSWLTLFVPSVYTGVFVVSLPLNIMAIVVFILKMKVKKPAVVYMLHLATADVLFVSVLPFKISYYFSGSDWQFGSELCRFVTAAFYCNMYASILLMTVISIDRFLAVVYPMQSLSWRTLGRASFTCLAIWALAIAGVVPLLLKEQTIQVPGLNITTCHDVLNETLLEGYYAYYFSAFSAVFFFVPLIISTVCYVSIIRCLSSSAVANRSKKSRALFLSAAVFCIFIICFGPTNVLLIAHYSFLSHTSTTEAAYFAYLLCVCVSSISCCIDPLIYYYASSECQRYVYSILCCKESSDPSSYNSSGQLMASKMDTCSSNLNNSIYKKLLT

[12] = Selectivity for PAR1 to PAR2
[13] = Selectivity for PAR1 to PAR4

Chain of Proteinase-activated receptor 2 (Homo sapiens) (P55085 whole entry): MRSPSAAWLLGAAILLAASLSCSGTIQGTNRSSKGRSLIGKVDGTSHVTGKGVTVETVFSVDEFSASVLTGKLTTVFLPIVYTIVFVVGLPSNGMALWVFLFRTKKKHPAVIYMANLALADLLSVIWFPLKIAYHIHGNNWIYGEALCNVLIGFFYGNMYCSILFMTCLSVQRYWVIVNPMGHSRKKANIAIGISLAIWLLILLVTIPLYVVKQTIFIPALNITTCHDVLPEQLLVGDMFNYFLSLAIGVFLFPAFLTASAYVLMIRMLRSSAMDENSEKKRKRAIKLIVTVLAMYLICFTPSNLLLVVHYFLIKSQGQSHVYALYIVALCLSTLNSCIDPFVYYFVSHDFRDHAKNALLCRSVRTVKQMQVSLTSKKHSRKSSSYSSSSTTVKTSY

## Cc1cccc(CN2CCN(C(=O)/C=C/c3ccccc3[N+](=O)[O-])CC2)c1
CHO [1]
  inhibition at 10 µM: 72.4%

## N#Cc1ccc(N2CCN(C(=O)/C=C/c3ccccc3[N+](=O)[O-])CC2)cc1
CHO [1]
  inhibition at 10 µM: 18.8%

## O=C(/C=C/c1ccccc1[N+](=O)[O-])N1CCN(C(=O)NC2CCCCC2)CC1
CHO [1]
  inhibition at 10 µM: 39.2%

## O=C(/C=C/c1ccccc1[N+](=O)[O-])N1CCN(Cc2ccc(F)cc2)CC1
CHO [1]
  inhibition at 10 µM: 88.6%

## Cc1cccc(CN2CCN(C(=O)/C=C/c3c(F)cccc3F)CC2)c1
CHO [1]
  inhibition at 10 µM: 86.2%

## O=C(/C=C/c1ccccc1[N+](=O)[O-])N1CCN(Cc2ccncc2)CC1
CHO [1]
  inhibition at 10 µM: 0%

## O=C(CCc1ccccc1[N+](=O)[O-])N1CCN(Cc2ccc(F)cc2)CC1
CHO [1]
  inhibition at 10 µM: 45.3%

## O=C(/C=C/c1ccccc1[N+](=O)[O-])N1CCN(C(=O)C2CCCCCC2)CC1
CHO [1]
  inhibition at 10 µM: 99.9%

## O=C(/C=C/c1ccccc1Cl)C1CCN(Cc2ccc(F)cc2)CC1
CHO [1]
  inhibition at 10 µM: 15.8%

## O=C(/C=C/c1c(F)cccc1F)N1CCN(C(=O)C2CCCCCC2)CC1
CHO [1]
  inhibition at 10 µM: 98.9%
CHO [2]
  Kb: 0.214 µM
Rattus norvegicus [3]
  Activity: 14%
Rattus norvegicus [4]
  Activity: 0%

## O=C(/C=C/c1ccccc1[N+](=O)[O-])N1CCN(S(=O)(=O)c2ccccc2F)CC1
CHO [1]
  inhibition at 10 µM: 0%

## O=C(/C=C/C=C/c1ccccc1[N+](=O)[O-])N1CCN(C2CCCC2)CC1
CHO [1]
  inhibition at 10 µM: 91.7%
CHO [2]
  Kb: 0.0692 µM
Platelet
  pKb: 5.5
Rattus norvegicus [3]
  Activity: 44%
Rattus norvegicus [4]
  Activity: 7%

## Cc1ccc(CN2CCN(C(=O)/C=C/c3c(F)cccc3F)CC2)cc1C
CHO [1]
  inhibition at 10 µM: 65.3%

## O=C(/C=C/c1cccc(Cl)c1)N1CCN(Cc2ccc(F)cc2)CC1
CHO [1]
  inhibition at 10 µM: 0.7%

## O=C(/C=C/c1ccccc1[N+](=O)[O-])N1CCCN(Cc2ccc(F)cc2)CC1
CHO [1]
  inhibition at 10 µM: 38.2%

## Nc1ccccc1/C=C/C(=O)N1CCN(Cc2ccc(F)cc2)CC1
CHO [1]
  inhibition at 10 µM: 7.4%

## N#Cc1ccccc1/C=C/C(=O)N1CCN(C(=O)C2CCCCCC2)CC1
CHO [1]
  inhibition at 10 µM: 92.6%
CHO [2]
  Kb: 0.0871 µM
Platelet
  pKb: 5.17
Rattus norvegicus [3]
  Activity: 19%

## O=C(/C=C/c1ccccc1Br)N1CCN(Cc2ccc(F)cc2)CC1
CHO [1]
  inhibition at 10 µM: 93.1%

## O=C(/C=C/C=C/c1ccccc1Cl)N1CCCN(Cc2ccc(F)cc2)CC1
CHO [1]
  inhibition at 10 µM: 37.8%

## O=C(/C=C/c1ccccc1[N+](=O)[O-])N1CCN(Cc2ccc(F)cc2)C(=O)C1
CHO [1]
  inhibition at 10 µM: 26.7%

## O=C(/C=C/C=C/c1ccccc1[N+](=O)[O-])N1CCN(c2ccccc2)CC1
CHO [1]
  inhibition at 10 µM: 100%
CHO [2]
  Kb: 0.0589 µM
Platelet
  pKb: 5.65
Rattus norvegicus [3]
  Activity: 3%

## O=C(/C=C/C=C/c1ccccc1[N+](=O)[O-])N1CCN(Cc2ccc(F)cc2)CC1
CHO [1]
  inhibition at 10 µM: 59.4%

## O=C(/C=C/c1ccccc1[N+](=O)[O-])N1CCC(NCc2ccc(F)cc2)CC1
CHO [1]
  inhibition at 10 µM: 0%

## O=C(/C=C/c1ccccc1[N+](=O)[O-])N1CCN(c2cccc(Cl)c2)CC1
CHO [1]
  inhibition at 10 µM: 97.1%

## CCOc1cc2c(cc1C(=O)NC)C(=N)N(CC(=O)c1cc(C(C)(C)C)c(O)c(C(C)(C)C)c1)C2
CHO [2]
  Kb: 0.141 µM
Platelet
  pKb: 8.18
Rattus norvegicus [3]
  Activity: 27%
Rattus norvegicus [4]
  Activity: 43%

## O=C(/C=C/c1ccccc1Cl)N1CCN(Cc2ccc(F)cc2)CC1
CHO [1]
  inhibition at 10 µM: 92.8%
CHO [2]
  Kb: 0.214 µM
Platelet
  pKb: 5.52
Rattus norvegicus [3]
  Activity: 28%
[5]
  solubility: 1700 µg/mL (≈ 4.74 mM)
[6]
  half-life: 2.17 h
[7]
  bioavailability: 43%
[8]
  clearance: 40 mL/min/kg
[9]
  pKb: 4.45
[10]
  pKb: 4.91
[11]
  pKb: 5.55
[12]
  Selectivity ratio: 15
[13]
  Selectivity ratio: 5
Rattus norvegicus [4]
  Activity: 59%

## O=C(/C=C/c1c(F)cccc1F)N1CCN(Cc2ccc(F)c(F)c2)CC1
CHO [1]
  inhibition at 10 µM: 73.1%

## N#Cc1ccccc1/C=C/C(=O)N1CCN(Cc2ccc(F)cc2)CC1
CHO [1]
  inhibition at 10 µM: 85.4%

## O=C(C#Cc1ccccc1[N+](=O)[O-])N1CCN(Cc2ccc(F)cc2)CC1
CHO [1]
  inhibition at 10 µM: 28.6%

## N#Cc1ccccc1/C=C/C=C/C(=O)N1CCN(c2ccccn2)CC1
CHO [1]
  inhibition at 10 µM: 98.7%
CHO [2]
  Kb: 0.324 µM
Platelet
  pKb: 5.3
Rattus norvegicus [3]
  Activity: 58%
[5]
  solubility: 2500 µg/mL (≈ 7.26 mM)
[6]
  half-life: 2.78 h
[7]
  bioavailability: 42%
[8]
  clearance: 6 mL/min/kg
[9]
  pKb: 4.39
[10]
  pKb: 4.93
[11]
  pKb: 5.6
[12]
  Selectivity ratio: 15
[13]
  Selectivity ratio: 5
Rattus norvegicus [4]
  Activity: 54%

## O=C(/C=C/c1ccccc1[N+](=O)[O-])N1CCN(CC2CCCCC2)CC1
CHO [1]
  inhibition at 10 µM: 91.5%
CHO [2]
  Kb: 0.49 µM
Platelet
  pKb: 5.31
Rattus norvegicus [3]
  Activity: 29%
